Data published in ChEMBL document CHEMBL4118244, “Design, synthesis and biological evaluation of benzofuran appended benzothiazepine derivatives as inhibitors of butyrylcholinesterase and antimicrobial agents” (Bioorg Med Chem, 2018).
Converted amounts (≈) assume the structure as drawn. The source made the active and inactive calls. The calls are words filed in the database; no cut-off is given here.

Columns and labels:
Staphylococcus aureus [1] = assay: Antibacterial activity against Staphylococcus aureus ATCC 29737; type: functional
Shigella dysenteriae [2] = assay: Antibacterial activity against Shigella dysenteriae PTCC 1188 assessed as diameter of inhibition zone at 200 ug per disc after 24 hrs by agar disc diffusion method; type: functional; details: PTCC 1188, 24 h, read-out: DIZ
In short: (§1)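 Agar disc diffusion. Compounds at 20 mg mL⁻¹ in DMSO, filter-sterilised. 100 µL of 10⁸ CFU mL⁻¹ bacteria spread on nutrient agar. 6 mm discs carried 10 µl (200 µg per disc), with DMSO discs as negative control. Incubation 24 h at 37 °C. Read-out is inhibition zone diameter, mean of 3 repeats (±1 mm).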

Staphylococcus aureus [3] = assay: Antibacterial activity against Staphylococcus aureus ATCC 29737 assessed as diameter of inhibition zone at 200 ug per disc after 24 hrs by agar disc diffusion method; type: functional; details: ATCC 29737, 24 h, read-out: DIZ; in short: as §1
Aspergillus brasiliensis [4] = assay: Antifungal activity against Aspergillus brasiliensis PTCC 5011 assessed as diameter of inhibition zone at 200 ug per disc after 72 hrs by agar disc diffusion method; type: functional; details: PTCC 5011, 72 h, read-out: DIZ
In short: (§2)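 Agar disc diffusion against mold. Compounds at 20 mg mL⁻¹ in DMSO, filter-sterilised. 6 mm discs carried 10 µl (200 µg per disc), with DMSO discs as negative control. Incubation 72 h at 30 °C. Read-out is growth inhibition zone diameter, mean of 3 repeats (±1 mm).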

Aspergillus niger [5] = assay: Antifungal activity against Aspergillus niger ATCC 16404 assessed as diameter of inhibition zone at 200 ug per disc after 72 hrs by agar disc diffusion method; type: functional; details: ATCC 16404, 72 h, read-out: DIZ; in short: as §2
Shigella dysenteriae [6] = assay: Antibacterial activity against Shigella dysenteriae PTCC 1188; type: functional
Aspergillus brasiliensis [7] = assay: Antifungal activity against Aspergillus brasiliensis PTCC 5011; type: functional
Bacillus spizizenii [8] = assay: Antibacterial activity against Bacillus subtilis ATCC 6633 assessed as diameter of inhibition zone at 200 ug per disc after 24 hrs by agar disc diffusion method; type: functional; details: ATCC 6633, 24 h, read-out: DIZ; in short: as §1
Candida albicans [9] = assay: Antifungal activity against Candida albicans ATCC 10231 assessed as diameter of inhibition zone at 200 ug per disc after 48 hrs by agar disc diffusion method; type: functional; details: ATCC 10231, 48 h, read-out: DIZ
In short: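 Yeast tested by agar disc diffusion. Compounds at 20 mg mL⁻¹ in DMSO, filter-sterilised. 6 mm discs carried 10 µl (200 µg per disc), with DMSO discs as negative control. Incubation 48 h at 30 °C. Zone diameter was averaged over 3 repeats (±1 mm).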

Cholinesterase = Cholinesterase (Equus caballus, UniProt P81908); assay: Inhibition of equine serum BChE using butyrylthiocholine iodide as substrate pretreated for 15 mins followed by substrate addition measured for 6 mins by Ellman's method
In short: (§3)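 Ellman spectrophotometric assay in 0.1 M phosphate buffer pH 8.0 with DTNB, 25 °C. AChE (electric eel, Type V-S) or BChE was preincubated 15 min with compound before adding acetylthiocholine iodide or butyrylthiocholine iodide, respectively. Absorbance change at 412 nm was read for 6 min. Five concentrations were tested in triplicate, corrected by a nonenzymatic blank, with a no-inhibitor reference.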

Pseudomonas aeruginosa [10] = assay: Antibacterial activity against Pseudomonas aeruginosa ATCC 27853; type: functional
Salmonella paratyphi [11] = assay: Antibacterial activity against Salmonella paratyphi A serotype ATCC 5702; type: functional, Salmonella enterica subsp. enterica serovar Paratyphi A
Escherichia coli [12] = assay: Antibacterial activity against Escherichia coli ATCC 10536 assessed as diameter of inhibition zone at 200 ug per disc after 24 hrs by agar disc diffusion method; type: functional; details: ATCC 10536, 24 h, read-out: DIZ; in short: as §1
Proteus vulgaris [13] = assay: Antibacterial activity against Proteus vulgaris PTCC 1182; type: functional
Klebsiella pneumoniae [14] = assay: Antibacterial activity against Klebsiella pneumoniae ATCC 10031 assessed as diameter of inhibition zone at 200 ug per disc after 24 hrs by agar disc diffusion method; type: functional; details: ATCC 10031, 24 h, read-out: DIZ; in short: as §1
Aspergillus niger [15] = assay: Antifungal activity against Aspergillus niger ATCC 16404; type: functional
Candida albicans [16] = assay: Antifungal activity against Candida albicans ATCC 10231; type: functional
Escherichia coli [17] = assay: Antibacterial activity against Escherichia coli ATCC 10536; type: functional
Salmonella paratyphi [18] = assay: Antibacterial activity against Salmonella paratyphi A serotype ATCC 5702 assessed as diameter of inhibition zone at 200 ug per disc after 24 hrs by agar disc diffusion method; type: functional, Salmonella enterica subsp. enterica serovar Paratyphi A; details: Salmonella enterica, ATCC 5702, 24 h; read-out: DIZ; in short: as §1
Proteus vulgaris [19] = assay: Antibacterial activity against Proteus vulgaris PTCC 1182 assessed as diameter of inhibition zone at 200 ug per disc after 24 hrs by agar disc diffusion method; type: functional; details: PTCC 1182, 24 h, read-out: DIZ; in short: as §1
Klebsiella pneumoniae [20] = assay: Antibacterial activity against Klebsiella pneumoniae ATCC 10031; type: functional
Pseudomonas aeruginosa [21] = assay: Antibacterial activity against Pseudomonas aeruginosa ATCC 27853 assessed as diameter of inhibition zone at 200 ug per disc after 24 hrs by agar disc diffusion method; type: functional; details: ATCC 27853, 24 h, read-out: DIZ; in short: as §1
[22] = tested on: Staphylococcus epidermidis; assay: Antibacterial activity against Staphylococcus epidermidis ATCC 12228 assessed as diameter of inhibition zone at 200 ug per disc after 24 hrs by agar disc diffusion method; type: functional; details: ATCC 12228, 24 h, read-out: DIZ; in short: as §1
Bacillus spizizenii [23] = assay: Antibacterial activity against Bacillus subtilis ATCC 6633; type: functional
[24] = tested on: Staphylococcus epidermidis; assay: Antibacterial activity against Staphylococcus epidermidis ATCC 12228; type: functional
[25] = target: Acetylcholinesterase (Electrophorus electricus) (UniProt O42275); assay: Inhibition of electric eel AChE using acetylthiocholine iodide as substrate pretreated for 15 mins followed by substrate addition measured for 6 mins by Ellman's method; in short: as §3
Acetylcholinesterase (Electrophorus electricus), sequence (O42275 24-633 limits assumed): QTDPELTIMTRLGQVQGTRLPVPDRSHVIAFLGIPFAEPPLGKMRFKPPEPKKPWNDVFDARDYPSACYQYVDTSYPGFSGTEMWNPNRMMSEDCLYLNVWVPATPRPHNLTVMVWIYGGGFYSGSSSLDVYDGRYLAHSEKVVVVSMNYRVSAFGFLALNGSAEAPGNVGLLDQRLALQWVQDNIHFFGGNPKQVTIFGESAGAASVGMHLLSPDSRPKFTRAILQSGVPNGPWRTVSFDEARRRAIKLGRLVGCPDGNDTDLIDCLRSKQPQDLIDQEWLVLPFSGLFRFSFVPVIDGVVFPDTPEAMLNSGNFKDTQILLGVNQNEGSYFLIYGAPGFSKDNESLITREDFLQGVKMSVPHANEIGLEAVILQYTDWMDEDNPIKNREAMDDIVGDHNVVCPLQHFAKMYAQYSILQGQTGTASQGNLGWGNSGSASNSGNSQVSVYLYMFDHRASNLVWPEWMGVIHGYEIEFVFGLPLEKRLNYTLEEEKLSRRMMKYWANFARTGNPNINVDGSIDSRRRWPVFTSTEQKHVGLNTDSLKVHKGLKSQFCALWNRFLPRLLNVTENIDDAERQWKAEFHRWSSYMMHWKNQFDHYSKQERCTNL

Cholinesterase, sequence (P81908 whole entry): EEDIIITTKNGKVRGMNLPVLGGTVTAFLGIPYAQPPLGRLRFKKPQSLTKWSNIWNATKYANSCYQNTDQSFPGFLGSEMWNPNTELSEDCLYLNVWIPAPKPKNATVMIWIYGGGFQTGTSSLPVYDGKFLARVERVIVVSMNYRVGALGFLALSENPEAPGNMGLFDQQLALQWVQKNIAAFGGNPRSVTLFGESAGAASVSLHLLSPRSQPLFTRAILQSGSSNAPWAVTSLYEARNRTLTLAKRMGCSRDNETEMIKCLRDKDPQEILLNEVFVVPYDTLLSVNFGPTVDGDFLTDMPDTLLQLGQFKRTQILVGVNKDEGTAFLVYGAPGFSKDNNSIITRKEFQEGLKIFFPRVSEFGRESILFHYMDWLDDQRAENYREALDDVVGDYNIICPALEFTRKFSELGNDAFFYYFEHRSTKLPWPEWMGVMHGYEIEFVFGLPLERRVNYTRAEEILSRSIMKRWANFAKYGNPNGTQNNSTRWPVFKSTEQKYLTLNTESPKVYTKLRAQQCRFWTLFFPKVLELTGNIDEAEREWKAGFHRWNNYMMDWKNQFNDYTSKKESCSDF

In the case of O=[N+]([O-])c1cccc(C2CC(c3cc4cc(Br)ccc4o3)=Nc3ccccc3S2)c1 (configuration not stated), the MIC (Staphylococcus aureus [1]) is reported as “inactive”, the zone of inhibition at 200 µg/disc (Shigella dysenteriae [2]) is reported as < 6 mm and the zone of inhibition at 200 µg/disc (Staphylococcus aureus [3]) is reported as < 6 mm. For the same compound, the zone of inhibition at 200 µg/disc (Aspergillus brasiliensis [4]) was 23 mm, the zone of inhibition at 200 µg/disc (Aspergillus niger [5]) was 20 mm and the MIC (Shigella dysenteriae [6]) was “inactive”. For the same compound, the MIC (Aspergillus brasiliensis [7]) was 0.5 µg/mL (≈ 1.04 µM), the zone of inhibition at 200 µg/disc (Bacillus spizizenii [8]) was 19 mm and the zone of inhibition at 200 µg/disc (Candida albicans [9]) was < 6 mm. For the same compound, the IC50 (Cholinesterase) was “Not Active”, the MIC (Pseudomonas aeruginosa [10]) was “inactive” and the MIC (Salmonella paratyphi [11]; Salmonella enterica) was 0.5 µg/mL (≈ 1.04 µM). The zone of inhibition at 200 µg/disc (Escherichia coli [12]) was < 6 mm, the MIC (Proteus vulgaris [13]) was “inactive” and the zone of inhibition at 200 µg/disc (Klebsiella pneumoniae [14]) was < 6 mm. For the same compound, the MIC (Aspergillus niger [15]) was 0.25 µg/mL (≈ 0.522 µM), the MIC (Candida albicans [16]) was “inactive” and the MIC (Escherichia coli [17]) was “inactive”. The zone of inhibition at 200 µg/disc (Salmonella paratyphi [18]) was 23 mm, the zone of inhibition at 200 µg/disc (Proteus vulgaris [19]) was < 6 mm and the MIC (Klebsiella pneumoniae [20]) was “inactive”. The zone of inhibition at 200 µg/disc (Pseudomonas aeruginosa [21]) was < 6 mm, the zone of inhibition at 200 µg/disc [22] was < 6 mm and the MIC (Bacillus spizizenii [23]) was 12.5 µg/mL (≈ 26.1 µM). The MIC [24] was “inactive” and the inhibition [25] was “inactive”.

In the case of Brc1ccc2oc(C3=Nc4ccccc4SC(c4cccc5ccccc45)C3)cc2c1 (configuration not stated), the MIC (Staphylococcus aureus [1]) is reported as 5 µg/mL (≈ 10.3 µM), the zone of inhibition at 200 µg/disc (Shigella dysenteriae [2]) is reported as 14 mm and the zone of inhibition at 200 µg/disc (Staphylococcus aureus [3]) is reported as 10 mm. For the same compound, the zone of inhibition at 200 µg/disc (Aspergillus brasiliensis [4]) was < 6 mm, the zone of inhibition at 200 µg/disc (Aspergillus niger [5]) was < 6 mm and the MIC (Shigella dysenteriae [6]) was 50 µg/mL (≈ 103 µM). The MIC (Aspergillus brasiliensis [7]) was “inactive”, the zone of inhibition at 200 µg/disc (Bacillus spizizenii [8]) was 12 mm and the zone of inhibition at 200 µg/disc (Candida albicans [9]) was 14 mm. For the same compound, the IC50 (Cholinesterase; read-out: IC50) was 17 µM, the MIC (Pseudomonas aeruginosa [10]) was “inactive” and the MIC (Salmonella paratyphi [11]; Salmonella enterica subsp. enterica serovar Paratyphi A) was “inactive”. The zone of inhibition at 200 µg/disc (Escherichia coli [12]) was < 6 mm, the MIC (Proteus vulgaris [13]) was 12.5 µg/mL (≈ 25.8 µM) and the zone of inhibition at 200 µg/disc (Klebsiella pneumoniae [14]) was < 6 mm. The MIC (Aspergillus niger [15]) was “inactive”, the MIC (Candida albicans [16]) was 25 µg/mL (≈ 51.6 µM) and the MIC (Escherichia coli [17]) was “inactive”. The zone of inhibition at 200 µg/disc (Salmonella paratyphi [18]) was < 6 mm, the zone of inhibition at 200 µg/disc (Proteus vulgaris [19]) was 19 mm and the MIC (Klebsiella pneumoniae [20]) was “inactive”. The zone of inhibition at 200 µg/disc (Pseudomonas aeruginosa [21]) was < 6 mm, the zone of inhibition at 200 µg/disc [22] was < 6 mm and the MIC (Bacillus spizizenii [23]) was 5 µg/mL (≈ 10.3 µM). The MIC [24] was “inactive” and the inhibition [25] was “inactive”.
